According to PMC11532418 (Scientific Reports, 2024):

What was measured:
NIH/3T3 = test: MTT cytotoxic bioassay on normal cell line; format: cell-based; conditions: Mus musculus, NIH3T3, 72 h, read-out: IC50 ± SD
Procedure, shortened: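 NIH/3T3 fibroblasts were grown in high-glucose DMEM with 10% FBS and 1% penicillin-streptomycin under humidified 5% CO2. 1.0 × 10^4 cells/well were precultured for 16 h, then exposed for 72 h in fresh medium (reference drug at 1–200 µM). MTT (0.50 mg/ml final) was added for 4 h, and formazan was dissolved in DMSO. A570 − A630 gave % viability. IC50 is mean ± SD of three independent experiments.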

DPP4 enzyme [1] = target: T1, DPP4 enzyme (Homo sapiens, UniProt P27487); test: biochemical; conditions: read-out: % DPP4 Enzyme Inhibition, at 20 µM
DPP4 enzyme [2] = target: T1, DPP4 enzyme; test: Kinetic study of DPP4 inhibition; format: biochemical
Procedure, shortened: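 DPP4 inhibition kinetics with fluorogenic substrate H-Gly-Pro-AMC at different substrate-to-enzyme concentration ratios, test compound at four concentrations (0.5, 5, 25 and 50 µM). Double-reciprocal plots of 1/velocity vs 1/[substrate] fitted by weighted least squares, assuming velocity variance is a constant percentage of v. Lineweaver–Burk slopes were replotted against inhibitor concentration, and Ki was taken as the negative X-axis intercept.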

T1 sequence (P27487 whole entry): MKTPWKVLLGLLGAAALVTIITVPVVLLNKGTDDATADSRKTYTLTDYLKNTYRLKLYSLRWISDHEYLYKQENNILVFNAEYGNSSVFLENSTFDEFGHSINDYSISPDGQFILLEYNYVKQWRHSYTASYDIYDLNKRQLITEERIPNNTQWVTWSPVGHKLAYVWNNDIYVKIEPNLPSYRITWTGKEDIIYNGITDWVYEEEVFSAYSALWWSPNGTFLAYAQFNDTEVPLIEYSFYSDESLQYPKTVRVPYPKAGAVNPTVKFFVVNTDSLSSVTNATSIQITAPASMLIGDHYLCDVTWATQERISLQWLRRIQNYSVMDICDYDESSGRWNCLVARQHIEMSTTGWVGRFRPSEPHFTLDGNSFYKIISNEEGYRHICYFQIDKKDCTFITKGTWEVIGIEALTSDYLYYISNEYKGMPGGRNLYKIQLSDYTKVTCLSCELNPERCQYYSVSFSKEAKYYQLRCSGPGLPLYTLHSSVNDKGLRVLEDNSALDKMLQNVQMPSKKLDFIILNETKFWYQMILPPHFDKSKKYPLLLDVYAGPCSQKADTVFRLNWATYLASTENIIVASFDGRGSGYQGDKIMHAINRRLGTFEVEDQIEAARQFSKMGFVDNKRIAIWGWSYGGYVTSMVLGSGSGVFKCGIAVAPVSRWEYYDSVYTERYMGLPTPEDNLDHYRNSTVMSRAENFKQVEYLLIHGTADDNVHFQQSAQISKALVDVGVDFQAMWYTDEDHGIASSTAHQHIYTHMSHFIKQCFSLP

Structure (SMILES) | IC50 (NIH/3T3) [µM] | also measured
Cn1c(=O)cc(N2CCC(N)CC2)n(Cc2nc3ccccc3c(=O)n2-c2ccccc2)c1=O [9a, 6-(4-Aminopiperidin-1-yl)-3-methyl-1-((4-oxo-3-phenyl-3,4-dihydroquinazolin-2-yl)methyl)pyrimidine-2,4(1 H,3 H)-dione] | 88.1 ± 3.22 | –
Cn1c(=O)cc(N2CCC(N)CC2)n(Cc2nc3ccccc3c(=O)n2-c2ccc(F)cc2)c1=O [9b, 6-(4-Aminopiperidin-1-yl)-1-((3-(4-fluorophenyl)-4-oxo-3,4-dihydroquinazolin-2-yl)methyl)-3-methylpyrimidine-2,4(1 H,3 H)-dione] | 62.9 ± 1.98 | –
Cn1c(=O)cc(N2CCC(N)CC2)n(Cc2nc3ccccc3c(=O)n2-c2ccc(Cl)cc2)c1=O [9c, 6-(4-Aminopiperidin-1-yl)-1-((3-(4-chlorophenyl)-4-oxo-3,4-dihydroquinazolin-2-yl)methyl)-3-methylpyrimidine-2,4(1 H,3 H)-dione] | 72.2 ± 3.91 | inhibition at 20 µM (DPP4 enzyme [1]): > 50%
Cc1ccc(-n2c(Cn3c(N4CCC(N)CC4)cc(=O)n(C)c3=O)nc3ccccc3c2=O)cc1 [9d, 6-(4-Aminopiperidin-1-yl)-3-methyl-1-((4-oxo-3-(p-tolyl)-3,4-dihydroquinazolin-2-yl)methyl)pyrimidine-2,4(1 H,3 H)-dione] | 39.3 ± 1.05 | –
Cn1c(=O)cc(N2CCC(N)CC2)n(Cc2nc3ccccc3c(=O)n2-c2cccc(C(F)(F)F)c2)c1=O [9e, 6-(4-Aminopiperidin-1-yl)-3-methyl-1-((4-oxo-3-(3-(trifluoromethyl)phenyl)-3,4-dihydroquinazolin-2-yl)methyl)pyrimidine-2,4(1 H,3 H)-dione] | 81.5 ± 5.94 | –
Cn1c(=O)cc(N2CCC(N)CC2)n(Cc2nc3ccccc3c(=O)n2-c2ccc(F)c(Cl)c2)c1=O [9f, 6-(4-Aminopiperidin-1-yl)-1-((3-(3-chloro-4-fluorophenyl)-4-oxo-3,4-dihydroquinazolin-2-yl)methyl)-3-methylpyrimidine-2,4(1 H,3 H)-dione] | 43.4 ± 1.02 | –
Cn1c(=O)cc(N2CCC(N)CC2)n(Cc2nc3ccc(Br)cc3c(=O)n2-c2ccccc2)c1=O [9g, 6-(4-Aminopiperidin-1-yl)-1-((6-bromo-4-oxo-3-phenyl-3,4-dihydroquinazolin-2-yl)methyl)-3-methylpyrimidine-2,4(1 H,3 H)-dione] | 102 ± 4.05 | –
Cn1c(=O)cc(N2CCC(N)CC2)n(Cc2nc3ccc(Br)cc3c(=O)n2-c2ccc(F)cc2)c1=O [9h, 6-(4-Aminopiperidin-1-yl)-1-((6-bromo-3-(4-fluorophenyl)-4-oxo-3,4-dihydroquinazolin-2-yl)methyl)-3-methylpyrimidine-2,4(1 H,3 H)-dione] | 89.7 ± 3.76 | –
Cn1c(=O)cc(N2CCC(N)CC2)n(Cc2nc3ccc(Br)cc3c(=O)n2-c2ccc(Cl)cc2)c1=O [9i, 6-(4-Aminopiperidin-1-yl)-1-((6-bromo-3-(4-chlorophenyl)-4-oxo-3,4-dihydroquinazolin-2-yl)methyl)-3-methylpyrimidine-2,4(1 H,3 H)-dione] | 76.9 ± 2.58 | Ki (DPP4 enzyme [2]): 12 µM; type of inhibition (DPP4 enzyme [2]; Lineweaver-Burk plot): competitive
Cn1c(=O)cc(N2CCC(N)CC2)n(Cc2nc3ccc(Br)cc3c(=O)n2-c2ccc(Br)cc2)c1=O [9j, 6-(4-Aminopiperidin-1-yl)-1-((6-bromo-3-(4-bromophenyl)-4-oxo-3,4-dihydroquinazolin-2-yl)methyl)-3-methylpyrimidine-2,4(1 H,3 H)-dione] | 91 ± 1.98 | inhibition at 20 µM (DPP4 enzyme [1]): > 50%
Cn1c(=O)cc(N2CCC(N)CC2)n(Cc2nc3ccc(Br)cc3c(=O)n2-c2cccc(F)c2)c1=O [9k, 6-(4-Aminopiperidin-1-yl)-1-((6-bromo-3-(3-fluorophenyl)-4-oxo-3,4-dihydroquinazolin-2-yl)methyl)-3-methylpyrimidine-2,4(1 H,3 H)-dione] | 68.4 ± 3.01 | –
Cn1c(=O)cc(N2CCC(N)CC2)n(Cc2nc3ccc(Br)cc3c(=O)n2-c2cccc(Br)c2)c1=O [9l, 6-(4-Aminopiperidin-1-yl)-1-((6-bromo-3-(3-bromophenyl)-4-oxo-3,4-dihydroquinazolin-2-yl)methyl)-3-methylpyrimidine-2,4(1 H,3 H)-dione] | 78.1 ± 2.95 | –
N[C@@H](CC(=O)N1CCn2c(nnc2C(F)(F)F)C1)Cc1cc(F)c(F)cc1F [Sitagliptin, reference compound] | 111 ± 5.85 | –
